Reference: ChEMBL document CHEMBL3102726, “Synthesis of tricyclic fused coumarin sulfonates and their inhibitory effects on LPS-induced nitric oxide and PGE2 productions in RAW 264.7 macrophages” (Bioorg Med Chem Lett, 2014)
Active and inactive are the calls of the source. The rule behind the calls is not given here.

Key:
RAW264.7 [1] = test: Antiinflammatory activity against mouse RAW264.7 cells assessed as inhibition of LPS-induced iNOS protein expression administered 1 hr prior to LPS-challenge measured after 24 hrs by SDS-PAGE analysis; assay type: functional, cell-based
Method in brief: (§1)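 RAW 264.7 macrophages were pretreated for 1 h with or without 0.01, 0.1, 0.5, 1, 5 or 10 µM compound, then stimulated with LPS (10 ng/mL) for 24 h. Cell lysates were run on SDS–PAGE and transferred to PVDF. Blots were probed with iNOS and COX-2 antibodies, with β-actin as internal control.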

RAW264.7 [2] = test: Antiinflammatory activity against mouse RAW264.7 cells assessed as inhibition of LPS-induced PGE2 production administered 1 hr prior to LPS-challenge measured after 24 hrs by EIA; assay type: functional, cell-based
Method in brief: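 Cells were pretreated for 1 h with compound at 0.1, 1, 10, 100 or 1000 nM, then given LPS (10 ng/mL) for 24 h. PGE₂ in culture media was quantified by EIA kit. Values are means ± SD of three independent experiments; ANOVA with Dunnett's post hoc test.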

RAW264.7 [3] = test: Cytotoxicity against mouse RAW264.7 cells after 24 hrs by MTT assay; assay type: cell-based; settings: RAW264.7, 24 h
Method in brief: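 Cells were seeded at 10⁵/well and exposed to various concentrations of compound for 24 h. Viability was read by colorimetric MTT assay.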

[4] = biological target: T1, Nitric oxide synthase, inducible (Mus musculus) (UniProt P29477); test: Inhibition of LPS-induced iNOS activity in mouse RAW264.7 cells at 1 to 10 uM after 12 hrs
T1 sequence (whole entry): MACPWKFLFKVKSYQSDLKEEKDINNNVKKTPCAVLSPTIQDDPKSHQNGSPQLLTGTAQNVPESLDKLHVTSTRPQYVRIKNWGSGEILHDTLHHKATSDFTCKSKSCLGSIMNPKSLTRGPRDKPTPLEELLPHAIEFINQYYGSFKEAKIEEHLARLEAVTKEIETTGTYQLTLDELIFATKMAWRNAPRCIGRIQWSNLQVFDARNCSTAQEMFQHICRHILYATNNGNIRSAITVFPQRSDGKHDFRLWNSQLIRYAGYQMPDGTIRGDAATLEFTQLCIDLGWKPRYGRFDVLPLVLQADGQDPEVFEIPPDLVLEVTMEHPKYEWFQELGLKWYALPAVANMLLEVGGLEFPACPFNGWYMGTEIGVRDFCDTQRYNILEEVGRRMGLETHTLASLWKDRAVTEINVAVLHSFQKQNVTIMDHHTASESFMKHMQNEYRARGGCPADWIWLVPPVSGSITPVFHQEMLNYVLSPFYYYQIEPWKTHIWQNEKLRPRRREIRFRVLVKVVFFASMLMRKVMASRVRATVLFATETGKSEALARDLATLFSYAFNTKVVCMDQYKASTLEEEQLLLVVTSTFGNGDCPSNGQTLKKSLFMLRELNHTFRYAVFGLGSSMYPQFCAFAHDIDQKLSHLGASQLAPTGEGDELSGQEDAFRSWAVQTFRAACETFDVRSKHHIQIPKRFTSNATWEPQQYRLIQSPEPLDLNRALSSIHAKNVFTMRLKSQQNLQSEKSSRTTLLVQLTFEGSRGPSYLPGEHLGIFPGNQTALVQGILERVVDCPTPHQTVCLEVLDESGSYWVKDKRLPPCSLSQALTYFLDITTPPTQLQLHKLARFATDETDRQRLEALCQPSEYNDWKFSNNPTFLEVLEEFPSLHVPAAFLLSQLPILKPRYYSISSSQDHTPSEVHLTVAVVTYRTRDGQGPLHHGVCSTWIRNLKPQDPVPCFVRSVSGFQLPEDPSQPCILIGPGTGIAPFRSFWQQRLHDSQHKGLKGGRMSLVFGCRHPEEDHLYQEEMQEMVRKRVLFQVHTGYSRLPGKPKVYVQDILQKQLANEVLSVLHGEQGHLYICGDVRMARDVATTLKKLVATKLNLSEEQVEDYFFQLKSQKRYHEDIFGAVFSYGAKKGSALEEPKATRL

RAW264.7 [5] = test: Antiinflammatory activity against mouse RAW264.7 cells assessed as inhibition of LPS-induced PGE2 production at 5 uM administered 1 hr prior to LPS-challenge measured after 24 hrs by EIA; assay type: functional
Method in brief: (§2)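 Single-concentration PGE₂ assay in LPS-stimulated RAW 264.7 cells: test compounds at 5 µM, reference NS398 at 3 µM. PGE₂ in culture media was quantified by EIA. Values are means ± SD of three independent experiments.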

[6] = biological target: T2, Prostaglandin G/H synthase 2 (Homo sapiens) (UniProt P35354); test: Inhibition of LPS-induced recombinant COX2 (unknown origin) activity expressed in mouse RAW264.7 cells at 0.1 to 5 uM after 10 mins; assay type: cell-based
T2 sequence (whole entry): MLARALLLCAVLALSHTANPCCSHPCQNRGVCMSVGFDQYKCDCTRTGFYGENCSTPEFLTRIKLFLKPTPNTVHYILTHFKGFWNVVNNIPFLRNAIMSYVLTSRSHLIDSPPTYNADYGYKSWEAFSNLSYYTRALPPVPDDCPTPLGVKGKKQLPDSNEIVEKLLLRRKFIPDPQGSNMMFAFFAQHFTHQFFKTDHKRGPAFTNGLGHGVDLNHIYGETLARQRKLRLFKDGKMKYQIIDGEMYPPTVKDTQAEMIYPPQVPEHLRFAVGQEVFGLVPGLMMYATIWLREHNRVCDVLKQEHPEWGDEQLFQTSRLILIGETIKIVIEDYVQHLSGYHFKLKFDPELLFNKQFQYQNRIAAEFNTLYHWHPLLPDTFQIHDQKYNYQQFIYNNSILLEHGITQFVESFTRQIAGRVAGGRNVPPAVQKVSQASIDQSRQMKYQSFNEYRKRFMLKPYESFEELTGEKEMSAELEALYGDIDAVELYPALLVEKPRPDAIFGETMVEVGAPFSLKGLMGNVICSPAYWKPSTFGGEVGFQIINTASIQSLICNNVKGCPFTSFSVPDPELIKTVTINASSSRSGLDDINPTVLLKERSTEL

RAW264.7 [7] = test: Antiinflammatory activity against mouse RAW264.7 cells assessed as inhibition of LPS-induced NO production after 24 hrs by Griess assay; assay type: functional, cell-based; settings: RAW264.7, 24 h
Method in brief: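 Cells were plated at 4 × 10⁵/well in DMEM with 10% FBS at 37 °C, 5% CO₂. They were incubated 24 h with LPS (1 µg/mL) plus compound at 1.60–100 µM. Medium was mixed 1:1 with Griess reagent (sulfanilamide/naphthylethylenediamine in phosphoric acid) for 10 min at room temperature, then A540 was read against fresh medium blanks.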

RAW264.7 [8] = test: Antiinflammatory activity against mouse RAW264.7 cells assessed as inhibition of LPS-induced COX2 protein expression administered 1 hr prior to LPS-challenge measured after 24 hrs by SDS-PAGE analysis; assay type: functional, cell-based; method in brief: as §1
RAW264.7 [9] = test: Antiinflammatory activity against mouse RAW264.7 cells assessed as inhibition of LPS-induced NO production at 5 uM after 24 hrs by Griess assay; assay type: functional
Method in brief: (§3)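 Single-concentration NO assay: test compounds at 5 µM, reference L-NIL at 20 µM, in LPS-stimulated RAW 264.7 cells. Nitrite in the medium was measured by Griess reaction (A540). Values are means ± SD of three independent experiments.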

RAW264.7 [10] = test: Ratio of L-NIL IC50 to compound IC50 for mouse RAW264.7 cells; assay type: functional
RAW264.7 [11] = test: Antiinflammatory activity against mouse RAW264.7 cells assessed as inhibition of LPS-induced NO production at 20 uM after 24 hrs by Griess assay; assay type: functional; settings: RAW264.7, 24 h; method in brief: as §3
RAW264.7 [12] = test: Antiinflammatory activity against mouse RAW264.7 cells assessed as inhibition of LPS-induced PGE2 production at 3 uM administered 1 hr prior to LPS-challenge measured after 24 hrs by EIA; assay type: functional, cell-based; method in brief: as §2
RAW264.7 [13] = test: Ratio of NS398 IC50 to compound IC50 for mouse RAW264.7 cells; assay type: functional
RAW264.7 [14] = test: Antiinflammatory activity against mouse RAW264.7 cells assessed as inhibition of LPS-induced NO production administered 1 hr prior to LPS-challenge measured after 24 hrs by Griess assay; assay type: functional, cell-based
Method in brief: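 RAW 264.7 cells were grown in DMEM with 10% FBS, penicillin and streptomycin at 37 °C under 5% CO2, then plated at 4 × 10^5 cells/well. Culture medium was mixed 1:1 with Griess reagent (equal volumes of 1% sulfanilamide in 5% phosphoric acid and 0.1% naphthylethylenediamine·HCl) for 10 min at room temperature, and nitrite was read at 540 nm against fresh-medium blanks.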

Structure (SMILES)	IC50 (RAW264.7 [2])	IC50 (RAW264.7 [3])	inhibition (RAW264.7 [5])	inhibition (RAW264.7 [9])	also measured
O=c1oc2cc(OS(=O)(=O)c3ccc(C(F)(F)F)cc3)ccc2c2c1CCCCC2	0.00645 µM	> 100 µM			inhibition (RAW264.7 [1]): Active; inhibition [4]: inactive; inhibition (INH) (RAW264.7 [5]): 91.48%; inhibition [6]: Active; IC50 (RAW264.7 [7]): 3.84 µM; inhibition (RAW264.7 [8]): Dose-dependent effect; inhibition at 5 µM (RAW264.7 [9]; RAW264.7, 24 h): 65.8%; Ratio IC50 (RAW264.7 [10]): 5.24
CC(=N)NCCCC[C@H](N)C(=O)O [L-NIL]					inhibition at 20 µM (RAW264.7 [11]): 50%; IC50 (RAW264.7 [7]): 20.1 µM
CCS(=O)(=O)Oc1ccc2c3c(c(=O)oc2c1)CCCCCC3		21.5 µM	Active	Active	
CS(=O)(=O)Nc1ccc([N+](=O)[O-])cc1OC1CCCCC1 [NS-398]	0.00701 µM				inhibition (RAW264.7 [12]): Active
O=c1oc2cc(OS(=O)(=O)C3CC3)ccc2c2c1CCCCCC2		10.5 µM	Active	Active	
O=c1oc2cc(OS(=O)(=O)c3ccccc3)ccc2c2c1CCCCCC2		> 100 µM		Active	
Cc1ccc(S(=O)(=O)Oc2ccc3c4c(c(=O)oc3c2)CCCCCC4)cc1	0.00675 µM	> 100 µM	Active	Active	IC50 (RAW264.7 [7]): 40.7 µM
O=c1oc2cc(OS(=O)(=O)c3ccccc3)ccc2c2c1CCCCC2		> 100 µM	Active	Active	
Cc1ccc(S(=O)(=O)Oc2ccc3c4c(c(=O)oc3c2)CCCCC4)cc1		> 100 µM	Active	Active	
CCCS(=O)(=O)Oc1ccc2c3c(c(=O)oc2c1)CCCCCC3	0.00402 µM	9.2 µM	Active	Active	Ratio IC50 (RAW264.7 [13]): 1.74; IC50 (RAW264.7 [7]): 10 µM
CS(=O)(=O)Oc1ccc2c3c(c(=O)oc2c1)CCCCCC3		24.5 µM	Active	Active	
NS(=O)(=O)Oc1ccc2c3c(c(=O)oc2c1)CCCCC3 [IROSUSTAT]	0.081 µM				inhibition (RAW264.7 [2]): Dose-dependent effect; IC50 (RAW264.7 [14]): 85.8 µM; inhibition (RAW264.7 [14]): Dose-dependent effect
O=c1oc2cc(OS(=O)(=O)C3CC3)ccc2c2c1CCCCC2		20.3 µM	Active	Active	
CCS(=O)(=O)Oc1ccc2c3c(c(=O)oc2c1)CCCCC3		23.4 µM	Active	Active	
O=c1oc2cc(OS(=O)(=O)c3ccc(C(F)(F)F)cc3)ccc2c2c1CCCCCC2	0.00604 µM	> 100 µM		Active	IC50 (RAW264.7 [7]): 75.3 µM
CS(=O)(=O)Oc1ccc2c3c(c(=O)oc2c1)CCCCC3		90.8 µM	Active	Active	
CCCS(=O)(=O)Oc1ccc2c3c(c(=O)oc2c1)CCCCC3		23.9 µM	Active	Active	
